Data published in ChEMBL document CHEMBL1157638, “Fluorescent epigenetic small molecule induces expression of the tumor suppressor ras-association domain family 1A and inhibits human prostate xenograft” (J Med Chem, 2010).
Activity calls are given as the source filed them. The calls are words filed in the database; no cut-off is given here.

How the values were obtained:
KM12 [1] = test: Growth inhibition of human KM12 cells assessed as cell growth at 1 nM relative to untreated control; format: functional; conditions: read-out: Activity
MOLT-4 = test: Growth inhibition of human MOLT4 cells assessed as cell growth at 1 uM relative to untreated control; format: functional; conditions: read-out: Activity
NCI-H322M = test: Growth inhibition of human NCI-H322M cells assessed as cell growth at 1 uM relative to untreated control; format: functional; conditions: read-out: Activity
HOP-92 [2] = test: Growth inhibition of human HOP92 cells assessed as cell growth at 1 uM relative to untreated control; format: functional; conditions: read-out: Activity
How it was run: (§1)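 Run externally at the National Cancer Institute as a 59-cell-line panel screen, with concentrations up to 100 μM. Growth was scored relative to control, where negative growth or total cell kill was possible. Data are in the Supporting Information.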

SW-620 = test: Growth inhibition of human SW620 cells assessed as cell growth at 1 nM relative to untreated control; format: functional; conditions: read-out: Activity
SF-539 [3] = test: Growth inhibition of human SF539 cells assessed as cell growth at 10 uM relative to untreated control; format: functional; conditions: read-out: Activity
NCI-H23 [4] = test: Growth inhibition of human NCI-H23 cells assessed as cell growth at 100 nM relative to untreated control; format: functional; conditions: read-out: Activity
A498 = test: Growth inhibition of human A498 cells assessed as cell growth at 10 nM relative to untreated control; format: functional; conditions: read-out: Activity
UACC-62 = test: Growth inhibition of human UACC62 cells assessed as cell growth at 10 nM relative to untreated control; format: functional; conditions: read-out: Activity
OVCAR-8 [5] = test: Growth inhibition of human OVCAR8 cells assessed as cell growth at 1 uM relative to untreated control; format: functional; conditions: read-out: Activity
KM12 [6] = test: Growth inhibition of human KM12 cells assessed as cell growth at 10 uM relative to untreated control; format: functional; conditions: read-out: Activity
NCI-H23 [7] = test: Growth inhibition of human NCI-H23 cells assessed as cell growth at 10 uM relative to untreated control; format: functional; conditions: read-out: Activity
OVCAR-3 = test: Growth inhibition of human OVCAR-3 cells assessed as cell growth at 10 uM relative to untreated control; format: functional; conditions: read-out: Activity
[8] = Growth inhibition of human […] cells assessed as cell growth at 10 uM relative to untreated control; format: functional; conditions: read-out: Activity
NCI/ADR-RES = test: Growth inhibition of human NCI/ADR-RES cells; format: functional
OVCAR-8 [9] = test: Growth inhibition of human OVCAR8 cells; format: functional
HCC 2998 = test: Growth inhibition of human HCC2998 cells assessed as cell growth at 1 nM relative to untreated control; format: functional; conditions: read-out: Activity; how it was run: as §1
MDA-MB-435 = test: Growth inhibition of human MDA-MB-435 cells assessed as cell growth at 100 nM relative to untreated control; format: functional; conditions: read-out: Activity
SF-295 [10] = test: Growth inhibition of human SF295 cells assessed as cell growth at 100 nM relative to untreated control; format: functional; conditions: read-out: Activity
M14 [11] = test: Growth inhibition of human M14 cells assessed as cell growth at 100 nM relative to untreated control; format: functional; conditions: read-out: Activity
SF-539 [12] = test: Growth inhibition of human SF539 cells; format: functional; conditions: read-out: LC50 (the source's name)
SK-MEL-28 = test: Growth inhibition of human SK-MEL-28 cells assessed as cell growth at 10 uM relative to untreated control; format: functional; conditions: read-out: Activity
T47D = test: Growth inhibition of human T47D cells; format: functional
SK-OV-3 = test: Growth inhibition of human SKOV3 cells assessed as cell growth at 10 uM relative to untreated control; format: functional; conditions: read-out: Activity
M14 [13] = test: Growth inhibition of human M14 cells assessed as cell growth at 10 uM relative to untreated control; format: functional; conditions: read-out: Activity
UO-31 = test: Growth inhibition of human UO31 cells assessed as cell growth at 100 nM relative to untreated control; format: functional; conditions: read-out: Activity
DU-145 = test: Growth inhibition of human DU145 cells; format: functional; how it was run: as §1
HL-60(TB) = test: Growth inhibition of human HL-60(TB) cells assessed as cell growth at 10 uM relative to untreated control; format: functional; conditions: read-out: Activity
HOP-92 [14] = test: Growth inhibition of human HOP92 cells assessed as cell growth at 1 nM relative to untreated control; format: functional; conditions: read-out: Activity; how it was run: as §1
EKVX = test: Growth inhibition of human EKVX cells assessed as cell growth at 100 nM relative to untreated control; format: functional; conditions: read-out: Activity; how it was run: as §1
OVCAR-4 [15] = test: Growth inhibition of human OVCAR4 cells assessed as cell growth at 10 nM relative to untreated control; format: functional; conditions: read-out: Activity
CAKI-1 = test: Growth inhibition of human Caki1 cells assessed as cell growth at 10 uM relative to untreated control; format: functional; conditions: read-out: Activity; how it was run: as §1
PC-3 = test: Cytostatic against human PC3 cells up to 30 uM after 24 hrs by trypan blue exclusion method; format: functional, cell-based
How it was run: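 PC-3 cells were seeded in triplicate at 1.5 × 10⁴ cells/well and grown in phenol red-free IMEM with 10% FBS at 37 °C, 5% CO₂. After 24 h they were treated with DMSO or 1, 5, 15, 30 or 60 μM compound for 24 h. Cells were then trypsinized, and live and dead cells were counted by 0.4% trypan blue exclusion on a hemocytometer. Values are mean ± SEM of three independent observations.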

HCT-116 = test: Growth inhibition of human HCT116 cells assessed as cell growth at 10 uM relative to untreated control; format: functional; conditions: read-out: Activity; how it was run: as §1
HT-29 = test: Growth inhibition of human HT-29 cells assessed as cell growth at 100 nM relative to untreated control; format: functional; conditions: read-out: Activity
SF-295 [16] = test: Growth inhibition of human SF295 cells assessed as cell growth at 1 nM relative to untreated control; format: functional; conditions: read-out: Activity
Malme-3M = test: Growth inhibition of human MALME-3M cells assessed as cell growth at 1 uM relative to untreated control; format: functional; conditions: read-out: Activity
HCT-15 = test: Growth inhibition of human HCT15 cells assessed as cell growth at 10 uM relative to untreated control; format: functional; conditions: read-out: Activity; how it was run: as §1
IGROV-1 = test: Growth inhibition of human IGROV1 cells assessed as cell growth at 1 uM relative to untreated control; format: functional; conditions: read-out: Activity
SNB-75 = test: Growth inhibition of human SNB75 cells; format: functional
[17] = Growth inhibition of human Hs 578T cells assessed as cell growth at 10 uM relative to untreated control; format: functional; conditions: read-out: Activity
OVCAR-4 [18] = test: Growth inhibition of human OVCAR4 cells; format: functional
[19] = read-out: LC50 (the source's name)

Structure (SMILES): COc1ccc2c(c1)[nH]c1c(C)c(OS(=O)(=O)c3cccc4c(N(C)C)cccc34)ccc12
- growth at 0.001 µM (KM12 [1]): 110%
- growth at 1 µM (MOLT-4): 20%
- growth at 1 µM (NCI-H322M): 52%
- growth at 1 µM (HOP-92 [2]): 49%
- growth at 0.001 µM (SW-620): 103%
- growth at 10 µM (SF-539 [3]): -32%
- growth at 0.1 µM (NCI-H23 [4]): 81%
- growth at 0.01 µM (A498): 83%
- growth at 0.01 µM (UACC-62): 83%
- growth at 1 µM (OVCAR-8 [5]): 44%
- growth at 10 µM (KM12 [6]): 6%
- growth at 10 µM (NCI-H23 [7]): 8%
- growth at 10 µM (OVCAR-3): -9%
- growth at 10 µM [8]: -2%
- GI50 (NCI/ADR-RES): 4.63 µM
- TGI (NCI/ADR-RES): > 100 µM
- CC50 (NCI/ADR-RES; [19]): > 100 µM
- GI50 (OVCAR-8 [9]): 79.6 µM
- TGI (OVCAR-8 [9]): > 100 µM
- CC50 (OVCAR-8 [9]; [19]): > 100 µM
- growth at 0.001 µM (HCC 2998): 99%
- growth at 0.1 µM (MDA-MB-435): 83%
- growth at 0.1 µM (SF-295 [10]): 69%
- growth at 0.1 µM (M14 [11]): 100%
- CC50 (SF-539 [12]): > 100 µM
- growth at 10 µM (SK-MEL-28): 19%
- GI50 (T47D): 3.06 µM
- TGI (T47D): > 100 µM
- CC50 (T47D; [19]): > 100 µM
- growth at 10 µM (SK-OV-3): 34%
- growth at 10 µM (M14 [13]): 17%
- growth at 0.1 µM (UO-31): 92%
- GI50 (DU-145): 3.54 µM
- TGI (DU-145): > 100 µM
- CC50 (DU-145; [19]): > 100 µM
- growth at 10 µM (HL-60(TB)): -18%
- growth at 0.001 µM (HOP-92 [14]): 101%
- growth at 0.1 µM (EKVX): 91%
- growth at 0.01 µM (OVCAR-4 [15]): 92%
- growth at 10 µM (CAKI-1): 26%
- Activity (PC-3): Active
- growth at 10 µM (HCT-116): 5%
- growth at 0.1 µM (HT-29): 96%
- growth at 0.001 µM (SF-295 [16]): 94%
- growth at 1 µM (Malme-3M): 22%
- growth at 10 µM (HCT-15): 19%
- growth at 1 µM (IGROV-1): 59%
- GI50 (SNB-75): 4.48 µM
- TGI (SNB-75): 47.1 µM
- CC50 (SNB-75; [19]): > 100 µM
- growth at 10 µM [17]: -1%
- GI50 (OVCAR-4 [18]): 7.4 µM
- TGI (OVCAR-4 [18]): > 100 µM
- CC50 (OVCAR-4 [18]; [19]): > 100 µM
